Laboratory results from ChEMBL document CHEMBL1159328, “Cyclotheonamide E4 and E5, new potent tryptase inhibitors from an Ircinia species of sponge” (J Nat Prod, 2002).
*1 amine or outer side, *2 acyl side, *3 side chain or, on linkers, in order; H or OH if unused. Where a SMILES comes first, the peptide text is derived from it. Bridges are numbered along the chain shown (N, C = ends). [ ]: non-standard residue; d: D form. The star is where a group is joined. Arg(ψCOCO) = N=C(N)NCCC[C@H](N[*:1])C(=O)C(=O)[*:2]; X1 = O=C(/C=C/[C@H](Cc1ccc(O)cc1)N[*:1])[*:2]; aIle = CC[C@@H](C)[C@H](N)C(=O)O; Dap = NC[C@H](N)C(=O)O; PhAc = O=C(Cc1ccccc1)*

Tests used:
Prothrombin = Prothrombin (Homo sapiens, UniProt P00734); test: Inhibition of human thrombin
Method in brief: (§1)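 Purified enzyme, preincubated 10 min at 37 °C with a range of inhibitor concentrations. Substrate: 0.2 mM N-p-tosyl-Gly-Pro-Arg p-nitroanilide, in 0.1 M Tris pH 8.0 with 1 mM CaCl2, 1 mM MgCl2, 1 M glycerol and 0.1% Triton X. Then 30 min at 37 °C; absorbance read at 405 nm.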

[1] = Inhibition of mouse tryptase in mouse bone marrow mast cell lysate
Method in brief: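 Lysate (detergent/hypotonic buffer) of CBA/J mouse femoral bone marrow cells cultured 5 weeks with mouse IL-3 (>99% mast cells), used at 8 × 10⁴ cell equiv/mL as tryptase source. 10 min 37 °C preincubation with varied inhibitor levels. Then 0.2 mM tosyl-Gly-Pro-Arg-pNA in Tris pH 8.0 buffer, 30 min 37 °C; absorbance at 405 nm.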

[2] = Inhibition of human tryptase in human cultured mast cell lysate
Method in brief: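 Tryptase source: lysate (detergent/hypotonic buffer) of umbilical cord blood-derived human mast cells, ≥12 weeks in culture with SCF and IL-6, 100% pure; 8 × 10³ cell equiv/mL lysate. Preincubated 10 min at 37 °C with varied inhibitor. Substrate: 0.2 mM tosyl-Gly-Pro-Arg-pNA, Tris pH 8.0 buffer; 30 min at 37 °C; A405.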

[3] = Inhibition of bovine trypsin; parameters: species or system Bos taurus; method in brief: as §1

IC50 (Prothrombin)	IC50 [1]	IC50 [2]	IC50 [3]	Structure (SMILES)
7.4 nM	6.5 nM	5.1 nM	5.9 nM	CCC(C)CC(=O)N[C@@H](C)C(=O)N[C@H]1CNC(=O)/C=C/[C@H](Cc2ccc(O)cc2)NC(=O)[C@H]([C@H](C)CC)NC(=O)C(=O)[C@H](CCCNC(=N)N)NC(=O)[C@@H]2CCCN2C1=O (some centres not stated) [CYCLOTHEONAMIDE E4]
67.9 nM	54.1 nM	84.7 nM	37.3 nM	CCC(C)CC(=O)N[C@@H](C)C(=O)N[C@H]1CNC(=O)/C=C/[C@H](Cc2ccc(O)c(O)c2)NC(=O)[C@H]([C@H](C)CC)NC(=O)C(=O)[C@H](CCCNC(=N)N)NC(=O)[C@@H]2CCCN2C1=O (some centres not stated) [CYCLOTHEONAMIDE E5]
16.1 nM	17 nM	6.9 nM	10.6 nM	CC[C@@H](C)[C@@H]1NC(=O)C(=O)[C@H](CCCNC(=N)N)NC(=O)[C@@H]2CCCN2C(=O)[C@@H](NC(=O)[C@H](C)NC(=O)Cc2ccccc2)CNC(=O)/C=C/[C@H](Cc2ccc(O)cc2)NC1=O [CYCLOTHEONAMIDE E] (PhAc-A[Dap]P[Arg(ψCOCO)][aIle][X1]; lactam 2-C)
